Screening data: PubChem BioAssay, Columbia University Molecular Screening Center
The full list was thinned out, with hits kept by preference.
INS promoter act: TRM-6 insulin promoter activation; AID 1296; activation, % at 2 µM; 0.81% of 130,000 active; TRM-6 cells (human fetal islet line), insulin promoter eGFP reporter, imaging; plate-scaled: unstimulated 0, stimulated control 100;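 active means activation at 2 µM above a set limit, confirmed on inspection of the cell images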;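 further: share of cells whose green reporter signal exceeds an intensity cutoff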
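Material: TRM-6 insulin promoter–eGFP reporter cells. Buffer or medium: Low-glucose (5.5 mM) medium with tamoxifen. Probe or stimulus: tamoxifen at 0.75 µM added at seeding for reporter induction. Times: tamoxifen pre-incubation 15 h overnight, then compound exposure 48 h at 37 °C. Detection: high-content imaging of fixed cells with Hoechst nuclear stain.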
Numbers stand for hits; i = inactive.

SMILES	INS promoter act
COc1ccccc1NC(=O)C1=C(C)Nc2nnnn2C1c1ccncc1 (centres undefined)	i
CCNC(=O)c1ccc(-n2nc(C(F)(F)F)c3c2CCCC3)cc1	i
O=C(Nc1cccnc1)C1CCCN1S(=O)(=O)c1ccc(Cl)c(Cl)c1 (centres undefined)	481
NC(=O)[C@@H]1CCCCNc2c(I)cc([N+](=O)[O-])cc2C(=O)N[C@@H](CCC(=O)O)C(=O)N[C@@H](CO)C(=O)N1	i
CCCCC(C(=O)NC1CCCC1)N(Cc1ccco1)C(=O)Cn1nnc(-c2ccc(F)cc2)n1 (centres undefined)	i
CCN1CCc2c(sc(NC(=O)Nc3ccc(Cl)c(Cl)c3)c2C(N)=O)C1	208
COC(=O)c1cn(C(=O)c2cccc(C)c2)c2ccccc12	483.3
COc1ccc(C2CC(c3ccc(Br)cc3)=NN2C(=O)c2cccnc2)cc1 (centres undefined)	i
CCNc1nnc(-c2ccc(C)cc2)o1	i
CCc1ccc(OCC(=O)NC(NC(=S)Nc2ccc(Cl)cc2)C(Cl)(Cl)Cl)cc1 (centres undefined)	i
CCOc1ccccc1C1NC(=O)NC(C)=C1C(=O)OC1CCCC1C (centres undefined)	i
O=C(CCSc1nc(-c2ccco2)cc(C(F)(F)F)n1)N1CCCc2ccccc21	i
Cc1cccc(C(=O)NNc2ncnc3c2cnn3C)c1	i
CCCCC(=O)NS(=O)(=O)c1ccc(NS(C)(=O)=O)cc1	i
Cc1nc2sc3c(c2c(=O)n1N)CCC3	i
CCOC(=O)N1CCC(Nc2c(-c3ccccc3)c(=O)c2=O)CC1	85.9
O=C(CSc1ncn[nH]1)NCCC(c1ccccc1)c1ccccc1	85.3
Cc1cccc(C)c1NC(=S)N=Nc1c(O)n(C)c2ccc(S(=O)(=O)N3CCOCC3)cc12	514
COc1ccc(C2Nc3ccccc3C(=O)N2c2ccc(C)cc2)cc1Cn1nc(C)c([N+](=O)[O-])c1C (centres undefined)	129
Cc1cc2nc3c(c(C(F)(F)F)n2n1)CCCC3	i
C=CCn1c(SCCOc2ccc(OC)cc2)nnc1C(C)NC(=O)Cc1ccc(OC)cc1 (centres undefined)	i
Clc1ccc(OCc2nnc(SCc3nc4ccccc4[nH]3)n2Cc2ccco2)cc1	128.6
CC(=O)COC(=O)c1cccc(N2C(=O)C3C4C=CC(C4)C3C2=O)c1 (centres undefined)	i
O=C(Nc1ccccn1)c1ccc(S(=O)(=O)c2ccc(Cl)cc2)cc1	i
COc1cc(S(=O)(=O)Nc2ccc(C)cc2)ccc1N=Cc1c(C)[nH]n(-c2ccccc2)c1=O	i
SMILES	INS promoter act
O=C(NCc1cccnc1)C1c2ccccc2C(=O)N1C1CCCCCCC1 (centres undefined)	156
Cc1cc(C)n2nc(N)c(N=Nc3cccc(Cl)c3)c2n1	i
NC(=O)C1CCN(CC(=O)NC2CCCc3ccccc32)CC1 (centres undefined)	i
CC1CCCCN1C(=O)COc1ccccc1F (centres undefined)	i
CCCS(=O)(=O)c1c(S(=O)(=O)CCC)c2c(C)cccn2c1C(N)=O	i
Cc1noc(C)c1S(=O)(=O)N1CCC(C(=O)NCCc2ccc(S(N)(=O)=O)cc2)CC1	i
CCOC(=O)c1[nH]c2cc(OC)c(OC)cc2c1NC(=O)CN1CCN(c2ccc(OC)cc2)C(C)C1 (centres undefined)	i
C=CCn1nnc2sc3c(c2c1=O)CCC(C)C3 (centres undefined)	i
CCCNC(=O)c1c(N)n(-c2cc(OC)cc(OC)c2)c2nc3ccccc3nc12	i
O=C(CSc1ccc(-c2ccccc2)nn1)N1CCOCC1	i
CC(=O)N1N=C(c2ccncc2)OC12CCCCC2	i
COc1cccc(NC(=S)NNC(=O)Cn2nc(C(F)(F)F)cc2C)c1	i
CC1=C(C(=O)Nc2cccnc2)C(c2cccnc2)n2ncnc2N1 (centres undefined)	i
COc1ccc(CNC(=O)C(c2ccco2)N(Cc2cccs2)C(=O)Cc2cccs2)cc1 (centres undefined)	80.0
CCOC(=O)c1ccc(NC(=O)NS(=O)(=O)c2ccc(C)cc2)cc1	i
CCOC(=O)C1=C(C)NC(=O)NC1c1ccc(-c2ccccc2F)o1 (centres undefined)	i
CNC(=O)COC(=O)c1cc(-c2ccccc2)nn1-c1ccccc1	i
Cc1cc(C)cc(OCC(=O)NC2=NCCS2)c1	i
CCSc1nnc(NC(=O)c2ccccn2)s1	i
COCCNC(=O)COc1ccc(Br)cc1Cl	i
Cc1ccc(/C=C/C(=O)OC(C)C(=O)Nc2ncc(Cl)cc2Cl)o1 (centres undefined)	i
COCC(C)NC(=O)NC1(C(F)(F)F)Oc2ccc(Cl)cc2O1 (centres undefined)	i
N#Cc1cccc(NC(=O)CSc2ccc3c4c(cccc24)C(=O)c2ccccc2-3)c1	233
O=C(NCc1cccnc1)c1nc(-c2ccc(C(F)(F)F)cc2)no1	300
CCOC(=O)Cn1c(N2CCOCC2)nc2c1c(=O)[nH]c(=O)n2C	i
SMILES	INS promoter act
Cc1sc(NC(=O)C2CCCO2)c(C#N)c1C (centres undefined)	i
COc1ccc(NC(=O)CCNS(=O)(=O)c2ccc(Br)s2)cc1	i
O=C(NCc1ccccn1)c1ccc(Cl)cc1Cl	i
CCN(CC)c1nc(Oc2ccc(=O)[nH]n2)nc(N2CCOCC2)n1	i
CC1CC(C)CN(C(=O)Cn2c(SCC(=O)N3CCc4ccccc4C3)nc3ccccc32)C1 (centres undefined)	i
COc1cc(/C=N/Nc2nc(N3CCCC3)nc(N3CCCC3)n2)ccc1O	i
O=C(CO/N=C/c1cccc([N+](=O)[O-])c1)Nc1ccc2ccccc2c1	i
O=C(/C=C/c1ccc(Cl)c([N+](=O)[O-])c1)NCc1cccnc1	i
COc1ccc(S(=O)(=O)N2CCCC(C(=O)Nc3cccnc3)C2)cc1Cl (centres undefined)	i
COc1ccc(NC(=O)CSc2nc(C)cc(C(F)(F)F)n2)cc1	i
O=C(NCCCn1ccnc1)C(=O)NCC1OCCN1S(=O)(=O)c1ccc(Br)cc1 (centres undefined)	i
O=S(=O)(c1ccc(Br)s1)N1CCN(c2ccccc2)CC1	575
O=C(CSc1nnc(-c2ccncc2)n1CC1CCCO1)NCc1ccccc1 (centres undefined)	i
Cc1ccc(C(=O)OCc2nnc(-c3ccc(Br)cc3)o2)cc1	i
CC(C)OP(=O)(c1ccc(N(C)C)cc1)C(O)c1ccncc1 (centres undefined)	i
CCOC(=O)c1cc(C)n(CCc2ccccc2)c1C	i
Cc1ccc(Cn2nc(C)c(NC(=O)CCCn3nc(C)c([N+](=O)[O-])c3C)c2C)cc1	i
N#CCCN(Cc1cccnc1)C(=S)Nc1ccc(OC(F)F)cc1	i
COc1ccccc1C(=O)N/N=C(\C)c1ccc(NC(=O)C2CC2)cc1	i
CCc1nnc(NC(=O)c2ccc3c(c2)C(=O)N(C(C)(C)C)C3=O)s1	i
C/C(=N/NC(=O)CCC(=O)Nc1cccc(Cl)c1)c1ccc(C)cc1	i
CCOc1ccc(N2C(=O)CC(SCC(=O)O)C2=O)cc1 (centres undefined)	i
O=C(O/N=C/c1cccc([N+](=O)[O-])c1)C1CC1	209
Cc1cc(-c2ccccc2)nn1-c1nc2c(c(=O)[nH]c(=O)n2C)n1C	i
NC(=O)[C@@H]1CCCNc2c(I)cc([N+](=O)[O-])cc2C(=O)N[C@@H](Cc2ccccc2)C(=O)N[C@@H](Cc2cnc[nH]2)C(=O)N1	285
CCCC(C(=O)NCc1ccco1)N(C(=O)CNS(=O)(=O)c1ccccc1)c1ccc(OC)cc1 (centres undefined)	i
Cc1ccccc1C1CC(=O)NC2=C1C(=O)CCC2 (centres undefined)	i
Cc1cccc(N2C(S)=C(C#N)C(=O)NC23CCCCC3)c1	i
CSc1nc2sc3c(c2c(=O)[nH]1)CCC3	i
O=C(O)C1CCCN(C(=O)NCc2ccccc2)C1 (centres undefined)	i
